Measurements published in publication PMC6727982 (ACS chemical neuroscience, 2019).
Where two headings read alike, the source gives them in different places.

Legend:
[1] = target: human GluN1/GluN2B receptors (Homo sapiens, UniProt Q05586+Q13224); assay type: cell-based; details: for %control at 1 μM, mean (99% CI), GluN2B: 1 μM compound, percent of maximal response to 100 μM glutamate/glycine; for IC50: n = 6−12
[2] = tested on: GluN1/GluN2A/GluN2A (2A/2A); assay: Inhibition of diheteromeric 2A/2A receptors; assay type: cell-based; details: wild-type 2A/2A, 1 μM compound
Outline: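 Xenopus laevis stage VI oocytes injected with 5–10 ng receptor cRNA and kept at 15 °C in Barth's medium. Two-electrode voltage clamp run 2–7 days later at room temperature, holding −40 mV, in 90 mM NaCl, 1 KCl, 10 HEPES, 0.5 BaCl2, 0.01 EDTA, pH 7.4. Test compound (20 mM DMSO stock; final DMSO 0.05–0.5%) co-applied with 100 μM glutamate/100 μM glycine. Response given as % of response to agonists alone.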

[3] = LogD by shake-flask method with 18F-labeled tracers; assay type: physicochemical; details: pH 7.4
GluN2B subunit [4] = assay: In vitro autoradiography in NHP brain sections; assay type: binding; details: self-blocking 13 10 μM
Outline: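 Brain sections (20 μm) preincubated 20 min in 50 mM Tris-HCl pH 7.4 at room temperature, then incubated 60 min at room temperature with 18F-labelled test compound (37 kBq/mL, 1.58 nM). Self-block: 30 min pretreatment with unlabelled test compound (10 μM, 0.1% DMSO, 1% ethanol in buffer), then cold-buffer wash. Washed, dried, exposed to imaging plates overnight. Regional signal (gray value/unit area) expressed as a ratio to forebrain white matter.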

GluN2B subunit [5] = target: GluN2B subunit (Rattus norvegicus, UniProt P35439+Q00960); assay: In vitro autoradiography in rat brain sections; assay type: binding
Sequence of GluN2B subunit (Rattus norvegicus, UniProt P35439+Q00960) (Q00960 27-1482, other chains not shown): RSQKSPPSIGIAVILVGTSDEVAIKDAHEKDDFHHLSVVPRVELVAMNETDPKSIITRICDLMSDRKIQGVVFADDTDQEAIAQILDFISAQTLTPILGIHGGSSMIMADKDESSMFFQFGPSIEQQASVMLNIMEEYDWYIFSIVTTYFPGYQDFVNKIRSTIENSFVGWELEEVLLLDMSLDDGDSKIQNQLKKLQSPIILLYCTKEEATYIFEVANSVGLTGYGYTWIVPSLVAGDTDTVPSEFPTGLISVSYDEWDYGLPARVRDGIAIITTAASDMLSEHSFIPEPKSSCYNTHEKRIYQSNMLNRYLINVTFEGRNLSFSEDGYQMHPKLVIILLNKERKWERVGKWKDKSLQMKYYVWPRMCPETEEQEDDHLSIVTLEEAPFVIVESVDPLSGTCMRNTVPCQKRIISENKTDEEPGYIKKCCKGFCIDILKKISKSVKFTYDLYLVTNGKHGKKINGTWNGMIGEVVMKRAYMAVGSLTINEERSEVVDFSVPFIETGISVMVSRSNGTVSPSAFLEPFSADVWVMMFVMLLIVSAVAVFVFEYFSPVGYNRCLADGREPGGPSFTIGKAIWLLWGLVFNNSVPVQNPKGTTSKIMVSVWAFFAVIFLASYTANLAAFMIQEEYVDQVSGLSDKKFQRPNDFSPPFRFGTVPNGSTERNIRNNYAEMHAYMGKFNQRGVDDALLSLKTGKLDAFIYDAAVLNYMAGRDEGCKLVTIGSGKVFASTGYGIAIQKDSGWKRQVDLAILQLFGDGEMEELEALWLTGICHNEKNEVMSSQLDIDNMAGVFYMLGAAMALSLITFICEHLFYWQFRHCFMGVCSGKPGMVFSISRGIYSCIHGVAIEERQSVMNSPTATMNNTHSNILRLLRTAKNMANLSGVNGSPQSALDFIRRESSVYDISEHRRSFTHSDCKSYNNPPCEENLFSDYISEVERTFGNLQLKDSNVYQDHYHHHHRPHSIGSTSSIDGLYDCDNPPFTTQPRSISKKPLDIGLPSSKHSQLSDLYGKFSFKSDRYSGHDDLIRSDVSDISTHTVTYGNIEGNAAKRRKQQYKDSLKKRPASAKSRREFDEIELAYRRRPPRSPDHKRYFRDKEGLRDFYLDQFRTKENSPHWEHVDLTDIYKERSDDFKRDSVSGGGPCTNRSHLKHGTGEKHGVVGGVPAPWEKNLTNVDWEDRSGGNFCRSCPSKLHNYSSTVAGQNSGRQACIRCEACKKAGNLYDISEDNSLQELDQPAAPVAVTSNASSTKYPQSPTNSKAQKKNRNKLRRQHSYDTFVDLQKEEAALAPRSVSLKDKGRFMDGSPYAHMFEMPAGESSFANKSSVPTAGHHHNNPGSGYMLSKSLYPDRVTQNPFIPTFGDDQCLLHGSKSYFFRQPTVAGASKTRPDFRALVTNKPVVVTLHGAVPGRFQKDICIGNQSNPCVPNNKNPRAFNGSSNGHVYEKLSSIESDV

[6] = Radiometabolite analysis in mice; assay type: in vivo; details: ICR mice, 15 min post injection, n = 2
Outline: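 Female CD1 (ICR) mice (8 weeks, 23–27 g) received tracer IV via tail vein and were killed at 15 min. Plasma was deproteinized with ice-cold CH3CN, and brain was homogenized in ice-cold CH3CN, with repeated centrifugation at 4 °C. Supernatants were spiked with unlabelled reference and run on C18 radioHPLC (CH3CN/H2O 55/45, 5 mL/min). Fractions were gamma-counted; parent % = parent counts/total counts × 100.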

[7] = Whole body ex vivo biodistribution in mice
Outline: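 Female CD1 (ICR) mice (8 weeks, 23–27 g) were injected via tail vein with tracer, 740 kBq/100 μL saline containing 5% ethanol. Animals were killed at 2, 10, 30 and 60 min. Organs were removed, weighed and gamma-counted. %ID/g of wet tissue (stomach as %ID/organ) was calculated against diluted aliquots of the injected dose, with decay correction.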

[8] = IC50, mean, 100 μM glutamate/glycine coapplied with increasing concentrations
[9] = pIC50, mean (95% CI), 100 μM glutamate/glycine
[10] = rat, self-blocking 13 10 μM, n = 3
[11] = remained high until 10 min post injection

Sequence of human GluN1/GluN2B receptors (Q13224 27-1484, other chains not shown): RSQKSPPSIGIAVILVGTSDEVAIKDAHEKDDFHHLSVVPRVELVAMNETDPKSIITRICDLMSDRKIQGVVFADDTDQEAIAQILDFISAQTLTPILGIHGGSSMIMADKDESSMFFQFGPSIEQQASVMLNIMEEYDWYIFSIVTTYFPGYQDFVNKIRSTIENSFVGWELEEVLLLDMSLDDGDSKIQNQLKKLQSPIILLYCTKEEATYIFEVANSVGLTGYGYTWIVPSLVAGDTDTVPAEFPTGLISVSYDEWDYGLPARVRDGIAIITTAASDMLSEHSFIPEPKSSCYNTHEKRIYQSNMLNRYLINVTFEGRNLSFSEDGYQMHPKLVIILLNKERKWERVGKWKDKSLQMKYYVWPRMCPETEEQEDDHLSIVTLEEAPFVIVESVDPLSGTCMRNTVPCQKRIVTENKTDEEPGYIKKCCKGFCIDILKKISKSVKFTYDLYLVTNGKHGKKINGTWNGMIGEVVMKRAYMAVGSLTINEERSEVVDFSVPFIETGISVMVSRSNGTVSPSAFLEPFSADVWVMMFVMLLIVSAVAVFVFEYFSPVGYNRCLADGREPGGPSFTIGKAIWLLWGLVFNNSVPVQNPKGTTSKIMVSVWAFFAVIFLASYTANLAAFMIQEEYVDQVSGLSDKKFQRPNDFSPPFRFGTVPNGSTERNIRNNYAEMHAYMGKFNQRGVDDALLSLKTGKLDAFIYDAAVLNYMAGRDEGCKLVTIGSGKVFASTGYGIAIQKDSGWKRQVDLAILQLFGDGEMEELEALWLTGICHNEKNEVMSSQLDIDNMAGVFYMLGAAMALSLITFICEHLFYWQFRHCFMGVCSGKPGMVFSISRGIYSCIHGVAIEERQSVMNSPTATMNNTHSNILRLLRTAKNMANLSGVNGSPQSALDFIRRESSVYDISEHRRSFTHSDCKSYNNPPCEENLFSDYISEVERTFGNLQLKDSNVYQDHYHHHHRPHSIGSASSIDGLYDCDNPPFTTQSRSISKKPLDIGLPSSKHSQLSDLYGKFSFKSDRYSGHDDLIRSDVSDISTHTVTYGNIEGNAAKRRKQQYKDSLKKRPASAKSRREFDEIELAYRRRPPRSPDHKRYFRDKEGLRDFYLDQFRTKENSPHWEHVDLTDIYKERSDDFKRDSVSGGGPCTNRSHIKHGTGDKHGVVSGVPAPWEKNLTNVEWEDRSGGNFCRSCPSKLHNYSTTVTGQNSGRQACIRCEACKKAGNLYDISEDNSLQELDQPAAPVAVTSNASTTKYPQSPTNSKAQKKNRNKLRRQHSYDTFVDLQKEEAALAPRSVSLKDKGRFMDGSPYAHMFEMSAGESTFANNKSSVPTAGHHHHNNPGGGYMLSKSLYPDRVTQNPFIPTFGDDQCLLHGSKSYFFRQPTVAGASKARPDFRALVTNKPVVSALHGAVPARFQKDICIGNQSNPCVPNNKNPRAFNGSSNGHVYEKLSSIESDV

## COc1cnc(OCc2cn(-c3ccc(F)c(Br)c3)nn2)nc1 [Compound 11, 2-((1-(3-Bromo-4-fluorophenyl)-1H-1,2,3-triazol-4-yl)methoxy)-5-methoxypyrimidine]
[1]
  %control at 1 μM, mean (99% CI), GluN2B: 13 (7, 19) %
[1]; [8]
  IC50: 19 nM
[1]; [9]
  IC50: 19.1 nM
[2]
  sensitivity of 2A/2A responses: insensitive
[3]
  logD: 3.14 ± 0.037

## COc1cnc(OCc2cn(-c3ccc(Br)c(F)c3)nn2)nc1 [Compound 12, 2-((1-(4-Bromo-3-fluorophenyl)-1H-1,2,3-triazol-4-yl)methoxy)-5-methoxypyrimidine]
[1]; [8]
  IC50: 339 nM
[1]; [9]
  IC50: 282 nM

## COc1cnc(OCc2cn(-c3ccc(F)c(C)c3)nn2)nc1 [Compound 13, 2-((1-(4-Fluoro-3-methylphenyl)-1H-1,2,3-triazol-4-yl)methoxy)-5-methoxypyrimidine]
[1]
  %control at 1 μM, mean (99% CI), GluN2B: 17 (11, 23) %
[2]
  sensitivity of 2A/2A responses: insensitive
[3]
  logD: 2.89 ± 0.037

## COc1cnc(OCc2cn(-c3ccc(C)c(F)c3)nn2)nc1 [Compound 14, 2-((1-(3-Fluoro-4-methylphenyl)-1H-1,2,3-triazol-4-yl)methoxy)-5-methoxypyrimidine]
[1]; [8]
  IC50: 89 nM
[1]; [9]
  IC50: 75.9 nM

## COc1cnc(OCc2cn(-c3ccc([18F])c(C)c3)nn2)nc1 [[^18F]13, 2-((1-(4-[^18F]fluoro-3-methylphenyl)-1H-1,2,3-triazol-4-yl)methoxy)-5-methoxypyrimidine]
GluN2B subunit [4]
  specific binding, caudate nucleus: 79%
  specific binding, entorhinal cortex: 89%
  specific binding, insular cortex: 82%
  specific binding, putamen: 73%
  specific binding, thalamus: 53%
GluN2B subunit [4]; n = 3
  specific binding, hippocampus: 87%
GluN2B subunit [5]; rat brain sections, cold compound 13 10 μM
  reduction of uptake by self-blocking: ~ 90%
GluN2B subunit [5]; [10]
  specific binding, frontal cortex: 94%
  specific binding, hippocampus: 94%
  specific binding, striatum: 92%
  specific binding, thalamus: 88%
[6]
  parent fraction in brain: 56.6%
  parent fraction in liver: 5.1%
  parent fraction in plasma: 11.8%
[3]
  logD: 2.89
[7]
  bone uptake: < 2 %ID/g
[7]; 2 min postinjection
  initial uptake in heart, lung, kidney, liver, and small intestine: > 5 % ID/g
[7]; 60 min postinjection
  uptake in heart, lung, kidney, spleen, pancreas, and muscle: < 0.6 % ID/g
[7]; i.v., 2 min post injection
  brain uptake at 2 min (brain2min): 3.60 % ID/g
[7]; i.v., 10 min post injection
  brain uptake at 10 min: 0.72 %ID/g
[7]; i.v., 60 min post injection
  brain uptake at 60 min: 0.018 % ID/g
[7]; [11]
  liver uptake: 20.84 % ID/g
  small intestine uptake: 39.15 % ID/g
